Source: ChEMBL document CHEMBL3870363, “Systematic Study of Effects of Structural Modifications on the Aqueous Solubility of Drug-like Molecules” (ACS Med Chem Lett, 2017)
In brackets after ≈: the same amount, converted by molar mass.

Assays:
[1] = Aqueous solubility of the compound in Britton-Robinson buffer at pH 6.5 measured after 2 days by saturation shake flask based UV-vis spectroscopy; format: physicochemical
Summary of the method: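 Shake-flask method: saturated solutions formed by stirring 2 days in Britton–Robinson buffer (pH 6.5), then filtered through a 0.2 μm pore syringe filter and quantified by UV–vis. Piroxicam served as a repeated control.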

[2] = molecular target: T1, Macrophage migration inhibitory factor (Homo sapiens, UniProt P14174); assay: Inhibition of recombinant human MIF tautomerase activity expressed in Escherichia coli assessed as borate-enol complex formation using 4-hydroxyphenyl pyruvic acid as substrate preincubated for 20 mins followed by substrate addition measured for 175 sec by spectrophotometric analysis
T1 sequence (P14174 whole entry): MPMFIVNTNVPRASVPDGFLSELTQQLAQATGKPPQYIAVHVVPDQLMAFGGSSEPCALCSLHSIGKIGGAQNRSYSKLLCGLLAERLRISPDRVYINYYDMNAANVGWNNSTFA

[3] = Equilibrium solubility of the compound in Britton-Robinson buffer stirred for 6 hrs followed by sedimentation for 18 hrs by saturation shake flask based UV-vis spectroscopy; format: physicochemical

| solubility thermodynamic at 48 h [1] | Ki [2] | solubility thermodynamic at 6 h [3] | SMILES |
| --- | --- | --- | --- |
| 19.2 µg/mL (≈ 47 µM) |  |  | O=C(O)CCCOc1ccc2nc(-c3cn(-c4ccc(O)c(F)c4)nn3)ccc2c1 |
| 13.9 µg/mL |  |  | NCCOCCOc1ccc2nc(-c3cn(-c4ccc(O)cc4)nn3)ccc2c1.O=C(O)C(F)(F)F |
| 2.6 µg/mL (≈ 7.46 µM) |  |  | OCCOc1ccc2nc(-c3cn(-c4ccc(O)cc4)nn3)ccc2c1 |
| 6.1 µg/mL (≈ 12.9 µM) | 24 nM |  | COCCOc1cccc(Oc2cccc3nc(-c4cn(-c5ccc(O)c(F)c5)nn4)ccc23)c1 |
| 365 µg/mL (≈ 1010 µM) |  |  | O=C(O)COc1ccc2nc(-c3cn(-c4ccc(O)cc4)nn3)ccc2c1 |
| 3.6 to 4 µg/mL (≈ 9.93 to 11 µM) |  |  | COCCOc1ccc2nc(-c3cn(-c4ccc(O)cc4)nn3)ccc2c1 |
| 6.5 µg/mL (≈ 19.6 µM) |  | 6.36 µg/mL (≈ 19.2 µM) | CN1C(C(=O)Nc2ccccn2)=C(O)c2ccccc2S1(=O)=O [PIROXICAM] |
| 3.7 µg/mL |  |  | NCCOc1ccc2nc(-c3cn(-c4ccc(O)cc4)nn3)ccc2c1.O=C(O)C(F)(F)F |

More lines, now with the values behind:

| SMILES | solubility thermodynamic at 48 h [1] | Ki [2] | solubility thermodynamic at 6 h [3] |
| --- | --- | --- | --- |
| O=C(O)c1cccc(Oc2cccc3nc(-c4cn(-c5ccc(O)c(F)c5)nn4)ccc23)c1 | 47.2 µg/mL (≈ 107 µM) |  |  |
| O=C(O)COc1ccc2nc(-c3cn(-c4ccccc4)nn3)ccc2c1 | 1050 µg/mL (≈ 3020 µM) | 1370 nM |  |
| Oc1ccc(-n2cc(-c3ccc4ccccc4n3)nn2)cc1 | 2.2 µg/mL (≈ 7.63 µM) |  |  |
| O=C(O)COCCOc1ccc2nc(-c3cn(-c4ccc(O)c(F)c4)nn3)ccc2c1 | 867 µg/mL (≈ 2040 µM) | 37 nM |  |
| O=C(O)COc1ccc2nc(-c3cn(-c4ccc(O)c(F)c4)nn3)ccc2c1 | 37 µg/mL (≈ 97.3 µM) |  |  |
| COCCOCCOc1ccc2nc(-c3cn(-c4ccc(O)cc4)nn3)ccc2c1 | 2.4 µg/mL (≈ 5.9 µM) | 147 nM |  |
| Oc1ccc(-n2cc(-c3ccc4cc(OCC5CCCCO5)ccc4n3)nn2)cc1 (stereo not drawn) | 3.4 µg/mL (≈ 8.45 µM) | 270 nM |  |
| Oc1ccc(-n2cc(-c3ccc4cc(OCCOCCN5CCOCC5)ccc4n3)nn2)cc1F | 27.2 µg/mL (≈ 56.7 µM) |  |  |
| NCCOCCOc1ccc2nc(-c3cn(-c4ccc(O)c(F)c4)nn3)ccc2c1.O=C(O)C(F)(F)F | 9.1 µg/mL |  |  |
